Experiment [1] is described as follows: (§1) Antagonist activity at endothelin A receptor in Mongolian gerbil spiral modiolar artery assessed as inhibition of ET-1-induced vasoconstriction at 0.1 to 1 uM […] followed by compound washout and again ET-1 addition by video microscopic analysis. In kind it is tissue-based, Meriones unguiculatus.
For the next experiment, the species on record is Meriones unguiculatus. Described as §1. Type of experiment: tissue-based.
In experiment [2] the target is T1, Endothelin-1 receptor (Rattus norvegicus, UniProt P26684).
T1 sequence (P26684 whole entry): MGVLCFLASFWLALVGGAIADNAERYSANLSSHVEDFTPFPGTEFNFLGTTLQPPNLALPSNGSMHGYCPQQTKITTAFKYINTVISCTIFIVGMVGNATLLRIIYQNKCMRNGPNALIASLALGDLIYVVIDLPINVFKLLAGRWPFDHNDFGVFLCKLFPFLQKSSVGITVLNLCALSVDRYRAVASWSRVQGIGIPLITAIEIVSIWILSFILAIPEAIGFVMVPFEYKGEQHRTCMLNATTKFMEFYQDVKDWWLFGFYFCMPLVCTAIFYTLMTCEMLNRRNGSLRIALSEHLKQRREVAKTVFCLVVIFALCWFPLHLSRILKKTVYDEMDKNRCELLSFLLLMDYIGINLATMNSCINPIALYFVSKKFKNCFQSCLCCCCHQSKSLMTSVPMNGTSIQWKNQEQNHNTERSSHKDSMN
The experiment in a line: Antagonist activity at endothelin A receptor in rat A7r5 cells assessed as inhibition of ET-1-induced increase in cytosolic free Ca2+ level treated 1 min prior to ET-1 addition by fura-2 dye-based spectrofluorometric analysis. Type of experiment: functional, cell-based.

The target in experiment [3] is T1, Endothelin-1 receptor. The experiment in a line: Antagonist activity at endothelin A receptor in Wistar rat thoracic aorta strips assessed as inhibition of ET1-induced vasoconstriction preincubated for 5 mins followed by ET1 addition.
Experiment [4] addresses Voltage-dependent T-type calcium channel subunit alpha-1H (Mus musculus) (UniProt O88427). Nature of the experiment: Inhibition of Cav3.2 T-type channel in C57/BC6 mouse DRG neurons assessed as inhibition of low-voltage activated Ca2+ currents by patch clamp method. An outline of the steps:
(§2)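 Whole-cell voltage clamp at about 21 °C on large acutely dissociated DRG neurons from 1-2-month C57/BC6 mice, used within 2 days. Holding potential -90 mV, 100-ms steps in 10 mV increments every 2 s, giving low- and high-voltage-activated Ca2+ currents. Bath-applied compound 0.1–3 µM, vehicle 0.1% DMSO. IC50 from a logistic fit, mean ± SEM, n = 4 per point.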
A general note: The patch-clamp technique gives a direct electrical read-out from membranes.

The species named for experiment [5] is Mus musculus. The experiment in a line: Inhibition of L-type Ca2+ channel in C57/BC6 mouse DRG neurons assessed as inhibition of high-voltage activated Ca2+ currents by patch clamp method. An outline of the steps:
as §2

Experiment [6] is filed under the species Mus musculus. The experiment in a line: Inhibition of voltage-gated sodium channel in C57/BC6 mouse DRG neurons assessed as inhibition of voltage activated Na+ currents at 0.1 to 0.3 uM by patch clamp method. An outline of the steps: (§3)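 Whole-cell voltage clamp at about 21 °C on acutely dissociated mouse DRG neurons. TTX-sensitive inward Na+ currents elicited by steps to 0 mV for 20 ms, outward K+ currents by steps to 70 mV for 300 ms, at 0.1 Hz; stable 30 min under control. Compound bath-applied, time course followed; vehicle 0.1% DMSO.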

For experiment [7], the species on record is Mus musculus. Nature of the experiment: Inhibition of voltage-gated potassium channel in C57/BC6 mouse DRG neurons assessed as inhibition of voltage activated […] currents at 0.1 to 0.3 uM by patch clamp method. The gist of the method:
as §3

The species entered for experiment [8] is Mus musculus. Nature of the experiment: Inhibition of voltage-gated sodium channel in C57/BC6 mouse DRG neurons assessed as inhibition of voltage activated Na+ currents at 3 uM by patch clamp method. An outline of the steps: as §3
For experiment [9], the species on record is Mus musculus. The experiment in a line: Inhibition of voltage-gated potassium channel in C57/BC6 mouse DRG neurons assessed as inhibition of voltage activated […] currents at 3 uM by patch clamp method. An outline of the steps: as §3

Calls of active or inactive are those of the source. The rule behind the calls is not given here.

Chain of Voltage-dependent T-type calcium channel subunit alpha-1H (Mus musculus) (O88427 whole entry): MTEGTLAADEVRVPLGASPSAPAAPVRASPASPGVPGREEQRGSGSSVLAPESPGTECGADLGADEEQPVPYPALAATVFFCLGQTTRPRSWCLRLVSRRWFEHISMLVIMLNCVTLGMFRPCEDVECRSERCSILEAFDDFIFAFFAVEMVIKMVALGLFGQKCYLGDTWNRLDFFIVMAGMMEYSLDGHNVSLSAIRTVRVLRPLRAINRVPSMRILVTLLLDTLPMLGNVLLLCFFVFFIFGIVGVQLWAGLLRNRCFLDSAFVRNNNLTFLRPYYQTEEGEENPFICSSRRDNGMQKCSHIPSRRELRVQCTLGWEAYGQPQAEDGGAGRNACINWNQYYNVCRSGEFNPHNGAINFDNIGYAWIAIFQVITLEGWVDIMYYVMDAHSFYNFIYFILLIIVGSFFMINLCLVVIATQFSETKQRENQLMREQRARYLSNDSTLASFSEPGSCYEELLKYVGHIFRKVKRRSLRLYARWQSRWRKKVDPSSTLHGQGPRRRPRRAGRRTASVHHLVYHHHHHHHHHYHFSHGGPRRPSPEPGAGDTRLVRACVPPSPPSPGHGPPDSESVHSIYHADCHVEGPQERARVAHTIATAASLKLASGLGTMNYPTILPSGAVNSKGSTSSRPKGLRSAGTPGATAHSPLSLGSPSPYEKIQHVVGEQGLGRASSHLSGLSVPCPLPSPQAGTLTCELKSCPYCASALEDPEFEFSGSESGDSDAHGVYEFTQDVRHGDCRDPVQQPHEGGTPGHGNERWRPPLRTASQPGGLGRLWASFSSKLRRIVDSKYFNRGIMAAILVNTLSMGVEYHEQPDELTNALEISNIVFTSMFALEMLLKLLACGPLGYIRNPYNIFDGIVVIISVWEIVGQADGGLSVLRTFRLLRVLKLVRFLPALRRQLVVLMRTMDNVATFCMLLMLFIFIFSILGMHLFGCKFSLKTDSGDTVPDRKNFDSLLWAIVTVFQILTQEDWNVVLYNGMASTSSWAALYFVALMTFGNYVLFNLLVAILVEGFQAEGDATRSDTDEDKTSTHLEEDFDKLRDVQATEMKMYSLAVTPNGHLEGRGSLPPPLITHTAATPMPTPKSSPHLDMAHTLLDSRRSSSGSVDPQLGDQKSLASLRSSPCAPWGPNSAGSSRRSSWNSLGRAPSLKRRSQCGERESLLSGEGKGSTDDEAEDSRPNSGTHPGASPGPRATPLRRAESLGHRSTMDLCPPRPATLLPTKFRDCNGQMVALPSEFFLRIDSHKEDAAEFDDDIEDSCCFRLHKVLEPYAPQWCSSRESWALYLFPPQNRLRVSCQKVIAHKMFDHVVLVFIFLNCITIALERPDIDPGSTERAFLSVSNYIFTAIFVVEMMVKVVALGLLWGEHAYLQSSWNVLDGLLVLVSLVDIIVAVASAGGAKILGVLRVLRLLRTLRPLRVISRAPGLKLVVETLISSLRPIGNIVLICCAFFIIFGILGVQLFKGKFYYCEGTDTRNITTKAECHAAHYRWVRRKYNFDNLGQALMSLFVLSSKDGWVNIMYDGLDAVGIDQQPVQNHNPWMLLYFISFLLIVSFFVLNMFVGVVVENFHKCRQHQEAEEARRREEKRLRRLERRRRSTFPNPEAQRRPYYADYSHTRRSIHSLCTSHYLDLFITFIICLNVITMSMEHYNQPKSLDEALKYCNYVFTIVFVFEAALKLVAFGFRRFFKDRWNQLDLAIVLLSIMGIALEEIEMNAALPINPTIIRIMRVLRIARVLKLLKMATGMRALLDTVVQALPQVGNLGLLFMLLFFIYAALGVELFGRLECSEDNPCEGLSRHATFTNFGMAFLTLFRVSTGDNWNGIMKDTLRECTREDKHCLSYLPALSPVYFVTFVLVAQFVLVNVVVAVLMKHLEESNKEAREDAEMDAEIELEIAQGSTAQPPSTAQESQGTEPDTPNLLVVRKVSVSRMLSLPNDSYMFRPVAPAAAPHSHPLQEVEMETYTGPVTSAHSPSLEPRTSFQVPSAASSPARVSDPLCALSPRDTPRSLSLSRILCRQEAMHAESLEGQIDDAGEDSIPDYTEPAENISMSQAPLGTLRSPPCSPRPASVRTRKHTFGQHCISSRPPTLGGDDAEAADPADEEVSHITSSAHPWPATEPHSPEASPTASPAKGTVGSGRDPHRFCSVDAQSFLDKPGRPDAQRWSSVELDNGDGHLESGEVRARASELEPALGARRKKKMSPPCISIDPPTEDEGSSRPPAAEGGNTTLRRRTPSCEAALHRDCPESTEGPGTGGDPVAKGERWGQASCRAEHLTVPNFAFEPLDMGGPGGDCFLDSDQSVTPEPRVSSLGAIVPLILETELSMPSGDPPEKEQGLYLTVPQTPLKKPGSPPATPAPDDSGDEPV

For orientation: pA2 means a measure of antagonist potency on a negative log scale. In the case of `CC1(C)C(=O)CC[C@]2(C)[C@H]3CCc4ccc(OCCO)cc4[C@]3(C)CC[C@@H]12`, the pA2 in experiment [1] is listed as 6.5.
Still for that read-out and setting: the result for `CC1(C)[C@@H]2CC[C@]3(C)[C@H](CC[C@@H]4CC[C@@]5(O)C[C@]43C=N5)[C@@]2(C)CCC12OCCO2` reads 6.5; that for `CC1(C)C(=O)CC[C@]2(C)[C@H]3CCc4ccc(O)cc4[C@]3(C)CC[C@@H]12`, 6.7.
Take `CC1(C)C(=O)CC[C@]2(C)[C@H]3CC[C@@H]4CCC(=O)C[C@@]4(C#N)[C@]3(C)CC[C@@H]12`: in [1], the pA2 worked out at 6.9. Besides, in the experiment listed under Meriones unguiculatus, the A2 came out at 134 nM.
As usually defined, the IC50 is the point on the concentration scale where inhibition reaches its midpoint. In general, Ki refers to the equilibrium dissociation constant of an inhibitor or competing ligand from its target. On to `CC1(C)CC[C@]2(C(=O)O)CC[C@]3(COC(=O)/C=C/c4ccc(O)c(O)c4)C(=CC[C@@H]4[C@@]5(C)CCC(=O)C(C)(C)[C@@H]5CC[C@]43C)[C@@H]2C1`, for which the pA2 in experiment [1] came out at 7.1. Moreover, in the experiment filed under Meriones unguiculatus, the A2 is 85 nM. Moreover, the half-inhibitory concentration (IC50) at Endothelin-1 receptor [2] was determined as 11 nM. Further, the Ki at Endothelin-1 receptor [3] is 66 nM.
Regarding `CC1(C)C(=O)CC[C@]2(C)[C@H]3CC[C@@H]4CCC(=O)C=C4[C@]3(C)CC[C@@H]12`, the pA2 in experiment [1] came out at 6.7.
`CC1(C)[C@@H]2CC[C@]3(C)[C@H](CC[C@@H]4CC=C(O[Si](C)(C)C(C)(C)C)C[C@]43C=N)[C@@]2(C)CCC12OCCO2` (single isomer, unassigned; (-)): the pA2 in [1] is recorded as 7. Moreover, the A2 in the experiment listed under Meriones unguiculatus is 93 nM. Besides, the inhibition entry (in experiment [4]; in the experiment filed under Mus musculus [5]) was “Dose-dependent effect” in each case. Further, the inhibition entry in the experiment listed under Mus musculus [6] and in the experiment filed under Mus musculus [7] was “inactive” each time. The inhibition result in the experiment listed under Mus musculus [8] and in the experiment filed under Mus musculus [9] was “Active” each time.
